Test results: ChEMBL document CHEMBL4145675, “2-Phenylquinoline S. aureus NorA Efflux Pump Inhibitors: Evaluation of the Importance of Methoxy Group Introduction” (J Med Chem, 2018)
Values after ≈ are worked out from the molar mass of the structure shown. Active and inactive are the calls of the source. The rule behind the calls is not given here.

How the values were obtained:
Cytochrome P450 2D6 [1] = target: T1, Cytochrome P450 2D6 (Homo sapiens, UniProt P10635); test: Inhibition of human recombinant CYP2D6 at 10 uM using beetle D-luciferin as substrate by CYP450-Glo assay; format: ADME; conditions: recombinant enzyme
Outline: (§1)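 Luminescent P450-Glo assay in which recombinant human CYP3A4 or CYP2D6 converts a beetle D-luciferin derivative to D-luciferin. Compound was tested at 1 and 10 µM.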

[2] = target: T2, Quinolone resistance protein NorA (Staphylococcus aureus) (UniProt P0A0J7); test: Inhibition of NorA in Staphylococcus aureus SA-1199B expressing GrlA A116E mutant assessed as reduction in EtBr efflux at 50 uM incubated for 5 mins by fluorescence based assay
T2 sequence (whole entry): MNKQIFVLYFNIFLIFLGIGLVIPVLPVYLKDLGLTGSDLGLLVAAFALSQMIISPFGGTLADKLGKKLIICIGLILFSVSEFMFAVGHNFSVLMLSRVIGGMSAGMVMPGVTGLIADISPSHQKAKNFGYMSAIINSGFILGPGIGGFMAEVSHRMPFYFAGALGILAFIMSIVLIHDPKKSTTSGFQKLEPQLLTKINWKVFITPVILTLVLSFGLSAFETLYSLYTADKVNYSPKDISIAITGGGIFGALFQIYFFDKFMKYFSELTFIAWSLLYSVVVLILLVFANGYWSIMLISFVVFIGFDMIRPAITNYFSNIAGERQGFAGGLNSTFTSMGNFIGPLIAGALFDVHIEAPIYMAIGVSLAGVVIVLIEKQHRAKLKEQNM
Outline: (§2)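 Cells were grown overnight in cation-supplemented Mueller-Hinton broth at 35 °C and subcultured to OD600 0.7–0.8. They were loaded at OD600 0.8 with 25 µM EtBr plus 100 µM CCCP (final) for 20 min at room temperature. Cells were then resuspended in fresh broth with or without compound, 50 µM for the single-point screen or a concentration series for IC50. Fluorescence (ex 485/em 645 nm) was read for 5 min. Inhibition was calculated from the fluorescence decrease versus untreated cells. Biological triplicate, each run twice.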

Staphylococcus aureus [3] = test: Synergistic potentiation of ciprofloxacin-induced antimicrobial activity against wild type Staphylococcus aureus ATCC 25923 at 0.78 to 100 ug/ml by microdilution method based Checkerboard assay; format: functional, organism-based
Staphylococcus aureus [4] = test: Antimicrobial activity against mepA deficient Staphylococcus aureus SA-K2885 by microdilution method; format: organism-based; conditions: in vivo
Outline: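 CLSI broth microdilution MIC of the compound alone in norA-deleted strains. SA-K2885 carries empty pALC2073 and SA-K2886 carries pALC2073-mepA (xyl/tetO promoter). 0.05 µg/mL tetracycline was present throughout to induce.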

Staphylococcus aureus [5] = test: Induction of membrane depolarization in Staphylococcus aureus SA-1199B expressing wild type norA at 1 ug/ml incubated for 30 mikns by DiOC2(3) fluorescent probe based cytofluorimetry; format: organism-based; conditions: in the assay text read “overexpressing norA” for “expressing wild type norA”
Outline: (§3)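 SA-1199B was grown in MHB at 37 °C to OD600 0.6, washed, and diluted to 1×10^6 CFU/mL in filtered PBS. DiOC2(3) was added at 30 µM final, and compound at 1, 5 or 10 µg/mL for 30 min. CCCP 5 µM final served as positive control. Flow cytometry with 488 nm excitation gave a red/green ratio normalized to the DiOC2(3) blank, expressed as % depolarized versus drug-free control.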

[6] = target: Quinolone resistance protein NorA (Staphylococcus aureus, UniProt P0A0J7, A116E); test: Inhibition of NorA in Staphylococcus aureus SA-1199B expressing GrlA A116E mutant assessed as reduction in EtBr efflux incubated for 5 mins by fluorescence based assay; outline: as §2
[7] = Selectivity index, ratio of CC50 for human HepG2 cells to inhibition of NorA in Staphylococcus aureus SA-1199B expressing GrlA A116E mutant assessed as minimal potentiating drug concentration causing 8 fold reduction in ciprofloxacin MIC by microdilution method based Checkerboard assay; format: toxicity; conditions: read-out: Selectivity Index
Outline: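 CC50 cells (HepG2 for […], THP-1 for […]) were grown to confluence in RPMI 1640 with 10% FCS, penicillin and streptomycin. They were exposed 24 h at 37 °C to 0–250 µg/mL. Viability was read by ATP bioluminescence, triplicate. CC50 is the concentration reducing cell number 50% versus untreated.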

Staphylococcus aureus [8] = test: Induction of membrane depolarization in Staphylococcus aureus SA-1199B expressing wild type norA at 1 to 10 ug/ml incubated for 30 mikns by DiOC2(3) fluorescent probe based cytofluorimetry; format: organism-based; conditions: in vivo; outline: as §3
[9] = target: T2, Quinolone resistance protein NorA (Staphylococcus aureus); test: Inhibition of NorA in Staphylococcus aureus SA-1199B expressing GrlA A116E mutant assessed as minimal potentiating drug concentration causing 8 fold reduction in ciprofloxacin MIC by microdilution method based Checkerboard assay
Cytochrome P450 2D6 [10] = target: T1, Cytochrome P450 2D6; test: Inhibition of human recombinant CYP2D6 at 1 uM using beetle D-luciferin as substrate by CYP450-Glo assay; format: ADME; conditions: recombinant enzyme; outline: as §1
[11] = Metabolic stability in mouse liver microsomes assessed as parent compound remaining at 50 uM in presence of NADPH regenerating system incubated for 120 mins by UPLC/MS analysis; format: ADME, microsome; conditions: read-out: Stability
Outline: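 1 mg/mL mouse liver microsomes in 0.1 M Tris-HCl pH 7.4 with test compound at 50 µM, DMSO up to ~3%. Preincubated 5 min at 37 °C, then started with NADPH regeneration system. Stopped at 120 min with cold methanol and centrifuged. Supernatant analysed by UPLC/MS (ESI, tandem quadrupole).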

[12] = target: T2, Quinolone resistance protein NorA (Staphylococcus aureus); test: Inhibition of NorA in Staphylococcus aureus SA-K2378 assessed as synergistic potentiation of ciprofloxacin-induced antimicrobial activity at 0.78 to 100 ug/ml by microdilution method based Checkerboard assay
Staphylococcus aureus [13] = test: Synergistic potentiation of ciprofloxacin-induced antimicrobial activity against norA deleted Staphylococcus aureus SA-K1902 at 0.78 to 100 ug/ml by microdilution method based Checkerboard assay; format: functional, organism-based
[14] = target: T2, Quinolone resistance protein NorA (Staphylococcus aureus); test: Inhibition of NorA in Staphylococcus aureus SA-1199B expressing GrlA A116E mutant assessed as synergistic potentiation of ciprofloxacin-induced antimicrobial activity by measuring reduction in ciprofloxacin MIC at 0.78 ug/ml by microdilution method based Checkerboard assay
[15] = Cytotoxicity in human THP1 cells assessed as reduction in cell viability incubated for 24 hrs by ATP bioluminescence assay; format: cell-based, THP-1
Outline: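 Cells were grown to confluence overnight in RPMI 1640 with 10% heat-inactivated fetal calf serum, penicillin and streptomycin. Monolayers were exposed for 24 h at 37 °C to scalar concentrations (0-250 µg/mL). Viability was read by ATP bioluminescence, each concentration in triplicate. CC50 is the concentration reducing cell number by 50% versus untreated controls.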

Cytochrome P450 3A4 = Cytochrome P450 3A4 (Homo sapiens, UniProt P08684); test: Inhibition of human recombinant CYP3A4 at 1 uM using beetle D-luciferin as substrate by CYP450-Glo assay; format: ADME; conditions: recombinant enzyme; outline: as §1
Staphylococcus aureus [16] = test: Antimicrobial activity against Staphylococcus aureus ATCC 25923 by microdilution method; format: organism-based; conditions: in vivo
Outline: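 Broth microdilution MIC per CLSI guidelines. ATCC 25923 is norA wild-type. SA-1199B overexpresses norA and carries an A116E GrlA substitution.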

T1 sequence (P10635 whole entry): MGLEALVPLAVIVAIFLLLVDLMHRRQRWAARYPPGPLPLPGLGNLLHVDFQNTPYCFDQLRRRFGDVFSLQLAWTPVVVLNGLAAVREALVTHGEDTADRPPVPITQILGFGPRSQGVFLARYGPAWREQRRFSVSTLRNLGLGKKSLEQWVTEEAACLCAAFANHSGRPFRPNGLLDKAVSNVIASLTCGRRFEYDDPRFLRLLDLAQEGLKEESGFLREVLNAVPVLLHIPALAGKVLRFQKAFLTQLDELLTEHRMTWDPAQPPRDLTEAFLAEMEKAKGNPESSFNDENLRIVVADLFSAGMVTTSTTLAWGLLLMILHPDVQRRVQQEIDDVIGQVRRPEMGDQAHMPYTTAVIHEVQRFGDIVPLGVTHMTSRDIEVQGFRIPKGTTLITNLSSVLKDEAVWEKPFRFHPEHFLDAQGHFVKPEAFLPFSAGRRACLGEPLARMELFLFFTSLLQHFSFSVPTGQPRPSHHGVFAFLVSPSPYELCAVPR
Sequence of Cytochrome P450 3A4 (P08684 whole entry): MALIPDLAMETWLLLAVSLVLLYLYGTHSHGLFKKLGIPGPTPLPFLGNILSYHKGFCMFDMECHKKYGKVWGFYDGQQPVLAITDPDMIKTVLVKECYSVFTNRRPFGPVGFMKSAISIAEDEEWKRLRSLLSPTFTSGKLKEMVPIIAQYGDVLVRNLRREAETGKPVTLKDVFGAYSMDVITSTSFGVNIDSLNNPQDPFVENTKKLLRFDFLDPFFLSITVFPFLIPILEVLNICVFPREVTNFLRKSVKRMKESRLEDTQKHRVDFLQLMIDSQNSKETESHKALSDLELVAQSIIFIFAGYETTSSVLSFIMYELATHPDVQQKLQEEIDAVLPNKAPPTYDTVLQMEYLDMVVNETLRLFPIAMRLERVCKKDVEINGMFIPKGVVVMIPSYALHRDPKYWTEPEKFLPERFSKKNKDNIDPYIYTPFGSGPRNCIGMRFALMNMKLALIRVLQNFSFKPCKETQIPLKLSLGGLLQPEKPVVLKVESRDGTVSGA

SMILES | inhibition (INH) (Cytochrome P450 2D6 [1]) | inhibition [2] | synergistic potentiation of ciprofloxacin activity (Staphylococcus aureus [3]) | MIC (Staphylococcus aureus [4]) | Activity (Staphylococcus aureus [5]) | IC50 [6] | selectivity ratio [7] | Activity (Staphylococcus aureus [8]) | Activity [9] | inhibition (INH) (Cytochrome P450 2D6 [10]) | remaining at 2 h, 50 µM [11] | inhibition [12] | Activity (Staphylococcus aureus [13]) | fold change (FC) [14] | CC50 at 24 h [15] | inhibition (INH) (Cytochrome P450 3A4) | MIC (Staphylococcus aureus [16])
CCCOc1ccc(-c2cc(OCCN3CCc4cc(OC)c(OC)cc4C3)c3cc(OC)c(OC)cc3n2)cc1 | Active | 94.1% | Active | 100 µg/mL (≈ 179 µM) | < 20% | 1100 nM | 95 | Dose-dependent effect | 0.78 µg/mL | Not Active | 62% | Active | inactive | 8 | 37 µg/mL (≈ 66.2 µM) | Not Active | > 100 µg/mL
CCCOc1ccc(-c2cc(OCCN3CCCCC3)c3cc(OC)ccc3n2)cc1 | Active | 97.6% | Active | 12.5 µg/mL (≈ 29.7 µM) | < 10% | 4200 nM | 50 | Dose-dependent effect | 0.78 µg/mL | Not Active | > 90% | Active | inactive | 8 | > 100 µg/mL | Not Active | 50 µg/mL (≈ 119 µM)
